Experimental data published in ChEMBL document CHEMBL1124822, “(8 beta)-6-methylergoline amide derivatives as serotonin antagonists: N1-substituent effects on vascular 5HT2 receptor activity” (J Med Chem, 1990).

Target: Serotonin 2 (5-HT2) receptor (Rattus norvegicus) (UniProt P30994+P08909+P14842)
Experiment: Antagonistic activity against (5-hydroxytryptamine 2 receptor) serotonin-induced contractions in the rat jugular vein
Format: functional
Procedure, shortened: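 Isolated jugular vein segments mounted on two L-shaped needles, one tied to a transducer, in organ baths with 10 mL modified Krebs bicarbonate solution; 1-2 h equilibration. Control cumulative serotonin contraction curves were recorded, then the antagonist was incubated 1 h and the curves repeated, one antagonist concentration per tissue. K_B = [B]/(dose ratio − 1), using serotonin ED50 ratios; reported as −log K_B.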

Sequence of Serotonin 2 (5-HT2) receptor (Rattus norvegicus) (P08909 whole entry, looked up): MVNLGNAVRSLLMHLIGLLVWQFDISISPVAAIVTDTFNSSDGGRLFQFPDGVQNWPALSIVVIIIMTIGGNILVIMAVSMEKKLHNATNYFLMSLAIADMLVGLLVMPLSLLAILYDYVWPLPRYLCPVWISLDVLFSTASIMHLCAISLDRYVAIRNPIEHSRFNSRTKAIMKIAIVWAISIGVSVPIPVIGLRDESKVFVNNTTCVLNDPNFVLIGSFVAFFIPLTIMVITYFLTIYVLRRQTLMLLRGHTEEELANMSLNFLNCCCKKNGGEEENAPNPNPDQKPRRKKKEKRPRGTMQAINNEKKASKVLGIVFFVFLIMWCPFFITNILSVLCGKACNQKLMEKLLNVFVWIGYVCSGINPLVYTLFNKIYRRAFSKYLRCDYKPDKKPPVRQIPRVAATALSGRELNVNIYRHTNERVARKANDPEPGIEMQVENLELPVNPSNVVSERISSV
Sequence of Serotonin 2 (5-HT2) receptor (Rattus norvegicus) (P14842 whole entry, looked up): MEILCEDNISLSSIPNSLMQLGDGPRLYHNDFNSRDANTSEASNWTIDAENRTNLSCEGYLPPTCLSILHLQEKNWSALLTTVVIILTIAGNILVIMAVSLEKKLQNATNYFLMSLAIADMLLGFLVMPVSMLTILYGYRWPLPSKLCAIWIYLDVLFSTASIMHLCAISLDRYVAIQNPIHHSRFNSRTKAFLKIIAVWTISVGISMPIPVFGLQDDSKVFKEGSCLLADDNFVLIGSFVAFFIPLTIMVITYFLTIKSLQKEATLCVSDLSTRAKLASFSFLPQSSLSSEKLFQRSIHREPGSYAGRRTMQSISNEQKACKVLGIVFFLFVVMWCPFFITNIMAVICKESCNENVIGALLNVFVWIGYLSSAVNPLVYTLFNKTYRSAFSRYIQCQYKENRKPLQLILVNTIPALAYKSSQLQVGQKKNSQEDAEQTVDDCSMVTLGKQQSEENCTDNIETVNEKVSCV
Sequence of Serotonin 2 (5-HT2) receptor (Rattus norvegicus) (P30994 whole entry, looked up): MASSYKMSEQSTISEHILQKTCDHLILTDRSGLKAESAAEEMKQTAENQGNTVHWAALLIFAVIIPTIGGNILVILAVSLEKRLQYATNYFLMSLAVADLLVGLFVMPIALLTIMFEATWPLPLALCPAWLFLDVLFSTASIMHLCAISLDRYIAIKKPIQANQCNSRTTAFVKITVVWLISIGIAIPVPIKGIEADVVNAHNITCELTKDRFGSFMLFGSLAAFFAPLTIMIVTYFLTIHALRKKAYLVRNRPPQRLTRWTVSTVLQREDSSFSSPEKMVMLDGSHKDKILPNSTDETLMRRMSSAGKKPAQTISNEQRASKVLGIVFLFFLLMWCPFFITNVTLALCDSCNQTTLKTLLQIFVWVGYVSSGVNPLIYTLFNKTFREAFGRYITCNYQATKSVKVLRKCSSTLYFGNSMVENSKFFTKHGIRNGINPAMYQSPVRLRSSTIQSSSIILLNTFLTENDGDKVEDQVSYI

SMILES | -Log KB
CC(C)n1cc2c3c(cccc31)[C@H]1C[C@@H](c3nnnn3C3CCCCC3)CN(C)[C@@H]1C2 | < 8
CCCn1cc2c3c(cccc31)[C@H]1C[C@@H](C(=O)NC3CCCCC3)CN(C)[C@@H]1C2 | 8
CC(C)Cn1cc2c3c(cccc31)[C@H]1C[C@@H](C(=O)NC3CCCCC3)CN(C)[C@@H]1C2 | < 7
CC(C)Cn1cc2c3c(cccc31)[C@H]1C[C@@H](C(=O)NC3CCCC3)CN(C)[C@@H]1C2 | < 7
CN1C[C@H](C(=O)NC2CCCC2)C[C@@H]2c3cccc4c3c(cn4C)C[C@H]21 | 9.23
CN1C[C@H](CC(=O)NC2CCCCC2)C[C@@H]2c3cccc4[nH]cc(c34)C[C@H]21 | 8.05
CC(C)n1cc2c3c(cccc31)[C@H]1C[C@@H](C(=O)NC3CCCC3)CN(C)[C@@H]1C2 | 10.3
CN1C[C@H](C(N)=O)C[C@@H]2c3cccc4[nH]cc(c34)C[C@H]21 | 7
COC1CCC(C(=O)N[C@@H]2C[C@@H]3c4cccc5c4c(cn5C(C)C)C[C@H]3N(C)C2)CC1 (stereo partly specified) | 9.64
CCC(CC)n1cc2c3c(cccc31)[C@H]1C[C@@H](C(=O)NC3CCCC3)CN(C)[C@@H]1C2 | 7.3
CN1C[C@H](C(=O)NC2CCCC2)C[C@@H]2c3cccc4[nH]cc(c34)C[C@H]21 | 8.87
CN1C[C@H](c2nnnn2C2CCCCC2)C[C@@H]2c3cccc4[nH]cc(c34)C[C@H]21 | < 6.52
CCCCn1cc2c3c(cccc31)[C@H]1C[C@@H](C(=O)NC3CCCCC3)CN(C)[C@@H]1C2 | 7.5
CCn1cc2c3c(cccc31)[C@H]1C[C@@H](NC(=O)C3CCC(OC)CC3)CN(C)[C@@H]1C2 (stereo partly specified) | 9.43
CN1C[C@H](C(N)=O)C[C@@H]2c3cccc4c3c(cn4C)C[C@H]21 | 7.81
COC1CCC(C(=O)N[C@@H]2C[C@@H]3c4cccc5c4c(cn5C)C[C@H]3N(C)C2)CC1 (stereo partly specified) | 8.71

SMILES | -Log KB
CCC(CC)n1cc2c3c(cccc31)[C@H]1C[C@@H](C(=O)NC3CCCCC3)CN(C)[C@@H]1C2 | 7.8
CCCCCCCCn1cc2c3c(cccc31)[C@H]1C[C@@H](C(=O)NC3CCCCC3)CN(C)[C@@H]1C2 | < 7
CN1C[C@H](C(=O)NC2CCCCC2)C[C@@H]2c3cccc4[nH]cc(c34)C[C@H]21 | 9.24
CN1C[C@H](C(=O)NC2CCCCC2)C[C@@H]2c3cccc4c3c(cn4C3CCCC3)C[C@H]21 | < 7
CCn1cc2c3c(cccc31)[C@H]1C[C@@H](C(N)=O)CN(C)[C@@H]1C2 | 8.44
CN1C[C@H](C(=O)NC2CCCCC2)C[C@@H]2c3cccc4c3c(cn4Cc3ccccc3)C[C@H]21 | < 7
CC(C)n1cc2c3c(cccc31)[C@H]1C[C@@H](C(N)=O)CN(C)[C@@H]1C2 | 8.7
CN1C[C@H](CC(=O)NC2CCCCC2)C[C@@H]2c3cccc4c3c(cn4C)C[C@H]21 | 8.97
CCn1cc2c3c(cccc31)[C@H]1C[C@@H](C(=O)NC3CCCCC3)CN(C)[C@@H]1C2 | 9.25
CC(C)n1cc2c3c(cccc31)[C@H]1C[C@@H](CC(=O)NC3CCCCC3)CN(C)[C@@H]1C2 | 8.88
CCn1cc2c3c(cccc31)[C@H]1C[C@@H](C(=O)NC3CCCC3)CN(C)[C@@H]1C2 | 9.8
CN1C[C@H](C(=O)NC2CCCCC2)C[C@@H]2c3cccc4c3c(cn4C)C[C@H]21 | 9.7
C=CCn1cc2c3c(cccc31)[C@H]1C[C@@H](C(=O)NC3CCCCC3)CN(C)[C@@H]1C2 | 8.15
CC(C)n1cc2c3c(cccc31)[C@H]1C[C@@H](C(=O)NC3CCCCC3)CN(C)[C@@H]1C2 | 9.67
CN1C[C@H](c2nnnn2C2CCCCC2)C[C@@H]2c3cccc4c3c(cn4C)C[C@H]21 | < 7
